Tests used:
Type in all cases: functional
Aspergillus flavus [1] = assay: Antifungal activity against Aspergillus flavus MTCC 3306 at 0.25 mg/mL after 72 hrs by agar-well diffusion method; conditions: MTCC 3306, 72 h, read-out: DIZ
Procedure, shortened: (§1)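 Fungal spore suspensions made in normal saline were spread onto agar adjusted to pH 5.7, then dried 1 h at 37 °C. Wells were cut and loaded with test compounds in DMSO at different concentrations, with a DMSO control. Plates run in triplicate at 25 °C for 72 h. Read-out was inhibition zone diameter.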

[2] = Antifungal activity against Chrysosporium keratinophilum MTCC 2827 at 1 mg/mL after 72 hrs by agar-well diffusion method; procedure, shortened: as §1
Aspergillus flavus [3] = assay: Antifungal activity against Aspergillus flavus MTCC 3306 at 0.5 mg/mL after 72 hrs by agar-well diffusion method; conditions: MTCC 3306, 72 h, read-out: DIZ; procedure, shortened: as §1
[4] = Antifungal activity against Chrysosporium keratinophilum MTCC 2827 at 0.25 mg/mL after 72 hrs by agar-well diffusion method; procedure, shortened: as §1
Candida albicans [5] = assay: Antifungal activity against Candida albicans MTCC 3017 at 0.5 mg/mL after 72 hrs by agar-well diffusion method; conditions: MTCC 3017, 72 h, read-out: DIZ; procedure, shortened: as §1
Candida albicans [6] = assay: Antifungal activity against Candida albicans MTCC 3017 at 0.25 mg/mL after 72 hrs by agar-well diffusion method; conditions: MTCC 3017, 72 h, read-out: DIZ; procedure, shortened: as §1
[7] = Antifungal activity against Chrysosporium keratinophilum MTCC 2827 at 0.5 mg/mL after 72 hrs by agar-well diffusion method; procedure, shortened: as §1
Candida albicans [8] = assay: Antifungal activity against Candida albicans MTCC 3017 at 1 mg/mL after 72 hrs by agar-well diffusion method; conditions: MTCC 3017, 72 h, read-out: DIZ; procedure, shortened: as §1
Aspergillus flavus [9] = assay: Antifungal activity against Aspergillus flavus MTCC 3306 at 1 mg/mL after 72 hrs by agar-well diffusion method; conditions: MTCC 3306, 72 h, read-out: DIZ; procedure, shortened: as §1
Staphylococcus aureus [10] = assay: Antibacterial activity against Staphylococcus aureus ATCC 25923 at 0.5 mg/mL after 24 hrs by agar-well diffusion method; conditions: ATCC 25923, 24 h, read-out: IZ
Procedure, shortened: (§2)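 Well diffusion on Mueller-Hinton agar seeded with 24 h old cultures. Test compounds dissolved in DMSO at 1, 0.5 and 0.25 mg/mL. 6 mm wells were punched with a sterile cork borer, test solutions added, and plates incubated 24 h at 37 °C.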

Escherichia coli [11] = assay: Antibacterial activity against Escherichia coli ATCC 25922 at 1 mg/mL after 24 hrs by agar-well diffusion method; conditions: ATCC 25922, 24 h, read-out: IZ; procedure, shortened: as §2
Pseudomonas aeruginosa [12] = assay: Antibacterial activity against Pseudomonas aeruginosa ATCC 27853 at 1 mg/mL after 24 hrs by agar-well diffusion method; conditions: ATCC 27853, 24 h, read-out: IZ; procedure, shortened: as §2
Escherichia coli [13] = assay: Antibacterial activity against Escherichia coli ATCC 25922 at 0.25 mg/mL after 24 hrs by agar-well diffusion method; conditions: ATCC 25922, 24 h, read-out: IZ; procedure, shortened: as §2
[14] = system: Radical scavenging activity; assay: Antioxidant activity assessed as DPPH free radical scavenging activity at 100 uM after 30 mins
Procedure, shortened: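 Sample brought to 1 mL with MeOH and mixed with 3 mL fresh 0.1 mM DPPH. Kept 30 min in the dark, then absorbance read at 517 nm. A DPPH control without sample was included. Scavenging (%) = [(Abs control − Abs sample)/Abs control] × 100.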

Staphylococcus aureus [15] = assay: Antibacterial activity against Staphylococcus aureus ATCC 25923 at 0.25 mg/mL after 24 hrs by agar-well diffusion method; conditions: ATCC 25923, 24 h, read-out: IZ; procedure, shortened: as §2
Staphylococcus aureus [16] = assay: Antibacterial activity against Staphylococcus aureus ATCC 25923 at 1 mg/mL after 24 hrs by agar-well diffusion method; conditions: ATCC 25923, 24 h, read-out: IZ; procedure, shortened: as §2
Pseudomonas aeruginosa [17] = assay: Antibacterial activity against Pseudomonas aeruginosa ATCC 27853 at 0.5 mg/mL after 24 hrs by agar-well diffusion method; conditions: ATCC 27853, 24 h, read-out: IZ; procedure, shortened: as §2
Pseudomonas aeruginosa [18] = assay: Antibacterial activity against Pseudomonas aeruginosa ATCC 27853 at 0.25 mg/mL after 24 hrs by agar-well diffusion method; conditions: ATCC 27853, 24 h, read-out: IZ; procedure, shortened: as §2
Escherichia coli [19] = assay: Antibacterial activity against Escherichia coli ATCC 25922 at 0.5 mg/mL after 24 hrs by agar-well diffusion method; conditions: ATCC 25922, 24 h, read-out: IZ; procedure, shortened: as §2

SMILES | zone of inhibition at 250 µg/mL (Aspergillus flavus [1]) [mm] | inhibition zone (IZ) [2] [mm] | zone of inhibition at 500 µg/mL (Aspergillus flavus [3]) [mm] | inhibition zone (IZ) [4] [mm] | zone of inhibition at 500 µg/mL (Candida albicans [5]) [mm] | zone of inhibition at 250 µg/mL (Candida albicans [6]) [mm] | inhibition zone (IZ) [7] [mm] | zone of inhibition at 1000 µg/mL (Candida albicans [8]) [mm] | zone of inhibition at 1000 µg/mL (Aspergillus flavus [9]) [mm] | zone of inhibition at 500 µg/mL (Staphylococcus aureus [10]) [mm] | zone of inhibition at 1000 µg/mL (Escherichia coli [11]) [mm] | zone of inhibition at 1000 µg/mL (Pseudomonas aeruginosa [12]) [mm] | zone of inhibition at 250 µg/mL (Escherichia coli [13]) [mm] | Activity [14] [%] | zone of inhibition at 250 µg/mL (Staphylococcus aureus [15]) [mm] | zone of inhibition at 1000 µg/mL (Staphylococcus aureus [16]) [mm] | zone of inhibition at 500 µg/mL (Pseudomonas aeruginosa [17]) [mm] | zone of inhibition at 250 µg/mL (Pseudomonas aeruginosa [18]) [mm] | zone of inhibition at 500 µg/mL (Escherichia coli [19]) [mm]
OC(Cn1cncn1)(Cn1cncn1)c1ccc(F)cc1F [FLUCONAZOLE] | 10 | 17 | 11 | 14 | 21 | 20 | 15 | 22 | 13 |  |  |  |  |  |  |  |  |  | 
COC(=O)C1=C(C)NC(C)=C(C(=O)OC)C1c1c[nH]nc1-c1ccc(Cl)cc1 | 1 | 5 | 3 | 2 | 1 | 0 | 4 | 3 | 6 | 6 | 10 | 9 | 5 | 29.4 | 3 | 8 | 7 | 4 | 8
COC(=O)C1=C(C)NC(C)=C(C(=O)OC)C1c1c[nH]nc1-c1ccc(-c2ccccc2)cc1 | 2 | 3 | 4 | 0 | 0 | 0 | 2 | 0 | 5 | 7 | 13 | 10 | 8 | 25.3 | 5 | 9 | 8 | 7 | 10
COC(=O)C1=C(C)NC(C)=C(C(=O)OC)C1c1c[nH]nc1-c1cc(Cl)sc1Cl | 0 | 4 | 2 | 1 | 2 | 0 | 2 | 3 | 3 | 8 | 10 | 7 | 5 | 30.3 | 4 | 10 | 3 | 1 | 7
CN[C@@H]1[C@H](O[C@H]2[C@H](O[C@H]3[C@H](O)[C@@H](O)[C@H](N=C(N)N)[C@@H](O)[C@@H]3N=C(N)N)O[C@@H](C)[C@]2(O)C=O)O[C@@H](CO)[C@H](O)[C@H]1O [STREPTOMYCIN] |  |  |  |  |  |  |  |  |  | 10 | 16 | 16 | 8 |  | 9 | 15 | 13 | 11 | 10
CCOC(=O)C1=C(C)NC(C)=C(C(=O)OCC)C1c1c[nH]nc1-c1ccc(OC)cc1 | 0 | 3 | 1 | 0 | 1 | 2 | 2 | 3 | 2 | 8 | 12 | 10 | 5 | 30.3 | 6 | 13 | 7 | 5 | 8
CCOC(=O)C1=C(C)NC(C)=C(C(=O)OCC)C1c1c[nH]nc1-c1cc(Cl)sc1Cl | 3 | 5 | 3 | 2 | 2 | 2 | 2 | 5 | 4 | 9 | 16 | 15 | 8 | 32 | 8 | 13 | 12 | 10 | 10
COC(=O)C1=C(C)NC(C)=C(C(=O)OC)C1c1c[nH]nc1-c1ccc(OC)cc1 | 0 | 0 | 0 | 0 | 0 | 0 | 0 | 0 | 0 | 4 | 7 | 7 | 2 | 30.2 | 2 | 6 | 4 | 2 | 4
Cc1cc(C(C)(C)C)c(O)c(C(C)(C)C)c1 |  |  |  |  |  |  |  |  |  |  |  |  |  | 72.4 |  |  |  |  | 
COC(=O)C1=C(C)NC(C)=C(C(=O)OC)C1c1c[nH]nc1-c1ccc(Cl)cc1Cl | 0 | 5 | 2 | 0 | 0 | 0 | 1 | 3 | 3 | 3 | 6 | 8 | 2 | 35.2 | 2 | 6 | 4 | 2 | 3
CCOC(=O)C1=C(C)NC(C)=C(C(=O)OCC)C1c1c[nH]nc1-c1ccc(Cl)cc1Cl | 2 | 4 | 2 | 1 | 1 | 1 | 2 | 4 | 3 | 7 | 6 | 12 | 2 | 29.2 | 5 | 11 | 9 | 7 | 4
COC(=O)C1=C(C)NC(C)=C(C(=O)OC)C1c1c[nH]nc1-c1ccc(SC)cc1 | 0 | 0 | 0 | 0 | 0 | 0 | 0 | 0 | 0 | 3 | 4 | 6 | 1 | 32.2 | 2 | 6 | 4 | 3 | 2

Source: ChEMBL document CHEMBL1909541, “Hantzsch reaction: synthesis and characterization of some new 1,4-dihydropyridine derivatives as potent antimicrobial and antioxidant agents” (Eur J Med Chem, 2011)
